Key:
[1] = Inhibition of full length recombinant His6-tagged PI4K3alpha (unknown origin) expressed in Sf9 insect cells assessed as residual activity at 100 uM using PI : PS as substrate in presence of [gamma-33P]-ATP by scintillation counting method relative to control; conditions: Homo sapiens
[2] = target: Serine/threonine-protein kinase pim-1 (Homo sapiens) (UniProt P11309); assay: Inhibition of recombinant human N-terminal GST-tagged pim1 expressed in baculovirus infected sf9 cells assessed as residual activity using KRRRLASLR as substrate at 100 uM by ADP-Glo bioluminescence assay relative to control relative to control
Sequence of Serine/threonine-protein kinase pim-1 (Homo sapiens) (P11309 whole entry, looked up): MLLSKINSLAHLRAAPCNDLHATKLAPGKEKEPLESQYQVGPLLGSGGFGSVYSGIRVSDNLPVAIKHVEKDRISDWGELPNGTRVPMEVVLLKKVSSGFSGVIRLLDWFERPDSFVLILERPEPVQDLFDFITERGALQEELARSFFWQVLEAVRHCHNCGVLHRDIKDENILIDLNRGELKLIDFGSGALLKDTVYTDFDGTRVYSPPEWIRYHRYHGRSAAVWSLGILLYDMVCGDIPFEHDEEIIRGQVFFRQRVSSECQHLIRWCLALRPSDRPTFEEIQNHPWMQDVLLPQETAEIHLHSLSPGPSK
Outline: (§1)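 Kinase reactions followed manufacturer's instructions with 10-50 ng enzyme, in 10 µL for 10 min at 30 °C; NP-40 or BSA added for some kinases. Compound at 100 µM. Residual activity is the mean of two independent replicates.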

Enterovirus A71 [3] = assay: Antiviral activity against Enterovirus 71 TW/2429/04 clinical isolates incubated for 2 to 3 days; assay type: functional; conditions: Enterovirus A
Enterovirus A71 [4] = assay: Antiviral activity against Enterovirus 71 TW/96016/08 clinical isolates incubated for 2 to 3 days; assay type: functional; conditions: Enterovirus A
[5] = target: Dual specificity tyrosine-phosphorylation-regulated kinase 1A (Homo sapiens) (UniProt Q13627); assay: Inhibition of human DYRK1A assessed as residual activity at 100 uM by ADP-Glo bioluminescence assay relative to control relative to control; outline: as §1
[6] = Cytotoxicity against human RD cells assessed as change in cell morphology by microscopic method; assay type: cell-based
Outline: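 Uninfected, compound-treated RD cells were inspected by microscope. CC50 was taken from microscopically detectable alteration of cell morphology.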

[7] = target: Focal adhesion kinase 1 (Homo sapiens) (UniProt Q05397); assay: Inhibition of […] recombinant human FAK (393 to 698 residues) expressed in baculovirus infected sf9 cells assessed as residual activity at 100 uM using poly(Glu,Tyr)4:1 as substrate by ADP-Glo bioluminescence assay relative to control relative to control; outline: as §1
Sequence of Focal adhesion kinase 1 (Homo sapiens) (Q05397 2-1052 limits assumed): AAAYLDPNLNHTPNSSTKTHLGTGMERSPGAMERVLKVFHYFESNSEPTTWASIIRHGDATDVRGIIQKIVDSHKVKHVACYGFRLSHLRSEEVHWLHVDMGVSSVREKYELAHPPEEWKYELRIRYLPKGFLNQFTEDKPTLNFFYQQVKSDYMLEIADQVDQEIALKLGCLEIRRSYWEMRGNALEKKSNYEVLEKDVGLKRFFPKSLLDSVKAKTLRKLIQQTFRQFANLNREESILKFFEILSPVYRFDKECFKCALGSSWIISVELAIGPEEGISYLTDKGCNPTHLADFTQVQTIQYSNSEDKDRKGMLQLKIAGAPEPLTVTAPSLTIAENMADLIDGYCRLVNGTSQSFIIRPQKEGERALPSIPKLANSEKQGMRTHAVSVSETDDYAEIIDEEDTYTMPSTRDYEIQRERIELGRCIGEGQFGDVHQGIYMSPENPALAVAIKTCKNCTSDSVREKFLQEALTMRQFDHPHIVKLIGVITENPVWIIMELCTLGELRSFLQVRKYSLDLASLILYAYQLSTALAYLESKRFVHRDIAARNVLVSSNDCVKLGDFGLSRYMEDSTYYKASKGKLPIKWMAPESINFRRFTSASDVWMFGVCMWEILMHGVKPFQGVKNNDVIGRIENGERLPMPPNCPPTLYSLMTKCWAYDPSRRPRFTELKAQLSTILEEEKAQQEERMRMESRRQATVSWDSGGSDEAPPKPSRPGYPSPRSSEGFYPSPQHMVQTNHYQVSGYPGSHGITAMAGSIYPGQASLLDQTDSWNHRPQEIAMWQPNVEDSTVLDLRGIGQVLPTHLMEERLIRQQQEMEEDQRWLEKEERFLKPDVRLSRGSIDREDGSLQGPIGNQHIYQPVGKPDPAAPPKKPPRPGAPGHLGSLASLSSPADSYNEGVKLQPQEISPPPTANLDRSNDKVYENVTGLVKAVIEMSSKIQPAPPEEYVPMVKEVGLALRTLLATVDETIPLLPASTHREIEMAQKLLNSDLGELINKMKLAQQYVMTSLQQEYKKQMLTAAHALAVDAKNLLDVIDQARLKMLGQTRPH

[8] = Inhibition of full length recombinant His6-tagged PI4K3beta (unknown origin) expressed in Sf9 insect cells using PI : PS as substrate in presence of [gamma-33P]-ATP by scintillation counting method; set-up: species or system Homo sapiens; conditions: read-out: IC50
[9] = Selectivity index, ratio of CC50 for human RD cells to EC50 for Enterovirus 71; assay type: toxicity; conditions: read-out: Ratio CC50/EC50
Outline: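 SI is CC50/EC50. CC50 is from the MTS assay on uninfected RD cells and EC50 from the EV71 CPE-reduction assay, both medians of three dose-response curves run in parallel.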

[10] = target: Tyrosine-protein kinase HCK (Homo sapiens) (UniProt P08631); assay: Inhibition of full-length recombinant human HCK assessed as residual activity at 100 uM using poly(Glu,Tyr)4:1 as substrate by ADP-Glo bioluminescence assay relative to control relative to control; outline: as §1
Sequence of Tyrosine-protein kinase HCK (Homo sapiens) (P08631 2-526 limits assumed): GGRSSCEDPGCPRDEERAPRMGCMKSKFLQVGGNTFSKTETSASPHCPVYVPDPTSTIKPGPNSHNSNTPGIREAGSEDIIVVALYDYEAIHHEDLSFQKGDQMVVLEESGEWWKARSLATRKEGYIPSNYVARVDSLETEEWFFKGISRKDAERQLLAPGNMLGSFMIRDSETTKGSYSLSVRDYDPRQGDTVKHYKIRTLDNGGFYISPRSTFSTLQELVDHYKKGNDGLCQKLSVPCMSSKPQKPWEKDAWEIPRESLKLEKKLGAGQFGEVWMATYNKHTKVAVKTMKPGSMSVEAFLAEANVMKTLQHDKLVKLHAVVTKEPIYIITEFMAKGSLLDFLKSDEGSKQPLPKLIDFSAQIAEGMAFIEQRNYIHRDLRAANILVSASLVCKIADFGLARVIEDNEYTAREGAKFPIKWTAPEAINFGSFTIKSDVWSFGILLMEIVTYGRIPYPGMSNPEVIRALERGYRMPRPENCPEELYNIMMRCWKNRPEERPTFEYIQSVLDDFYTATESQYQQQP

## CC(=O)c1cccc(Nc2nc(-c3sc(NC(=O)OC(C)(C)C)nc3C)cs2)c1
[1]
  Activity: 69%
[2]
  Activity: 70%
Enterovirus A71 [3]
  EC50: 1.17 µM
Enterovirus A71 [4]
  EC50: 21 µM
[5]
  Activity: 88%
[6]
  CC50: 101 µM
[7]
  Activity: 82%
[8]
  IC50: 4.67 µM
[9]
  selectivity ratio: 29.7
[10]
  Activity: 100%
